According to ChEMBL document CHEMBL4689842, “EUbOPEN Chemogenomics Library wave 1” (2021):
“And” between values parts separate entries of the source, which are not always exact repeats. Equal entries are not always repeated.

Tests used:
Assay type in all cases: toxicity, cell-based
Details in all cases: human, 10 µM, compound concentration 10 uM
HEK-293T [1] = test: Multiplex assay against HEK293T;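 as to Population Tubulin-Different-Phenotype (%): share of the cells with healthy nuclei that show this phenotype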
Method in brief: (§1)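 Values for tubulin, mitochondrial-mass and membrane-permeability phenotypes are per cents of cells with healthy nuclei. These cells were identified by CellPathfinder machine-learning gating of live cells that had been stained at seeding with Hoechst33342, BioTracker Green Microtubule Cytoskeleton Dye, MitoTracker Red and Annexin V Alexa Fluor 680 and imaged on a CQ1 microscope at 37°C and 5% CO2 after compound addition. The gating first set Hoechst high-intensity objects apart from normal cells, then split normal cells into healthy, pyknosed or fragmented nuclei, and pyknosed cells into mitotic or apoptotic.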

U2OS = test: Multiplex assay against U2OS; method in brief: as §1
HEK-293T [2] = test: Incucyte cell viability with HEK293T; also: filed as whole numbers so only -1 and 0 and 1 occur

With C[C@@H]1CN(c2cc(-c3nn(C)c4ccc(OC5(C)CC5)cc34)ncn2)C[C@H](C)O1 [MLi-2-NC] the “Population Mitotic Cells (%)” value (HEK-293T [1]; 12 h, replicate 2) was 93% and 87%, the “Population Normal (%)” value (HEK-293T [1]; 12 h, replicate 2) was 97% and 96% and the “Population Pyknosed Nuclei (%)” value (HEK-293T [1]; 12 h, replicate 2) was 4% and 6%. The “Population Tubulin-Different-Phenotype (%)” value (HEK-293T [1]; 12 h, replicate 2) was 5% and 14%, the “Total Cell Count” value (HEK-293T [1]; 12 h, replicate 2) was 1849 and 1412 and the “Population Apoptotic (%)” value (HEK-293T [1]; 24 h, replicate 1) was 11% and 25%. The “Population Fragmented Nuclei (%)” value (HEK-293T [1]; 24 h, replicate 1) was 16% and 12%, the “Population Healthy Nuclei (%)” value (HEK-293T [1]; 24 h, replicate 1) was 72% and 75% and the “Population Hoechst High Intensity Objects (%)” value (HEK-293T [1]; 24 h, replicate 1) was 6% and 11%. The “Population Membrane Permeable-Phenotype (%)” value (HEK-293T [1]; 24 h, replicate 1) was 3%, the “Population Mitochondria Different-Phenotype (%)” value (HEK-293T [1]; 24 h, replicate 1) was 1% and 5% and the “Population Mitotic Cells (%)” value (HEK-293T [1]; 24 h, replicate 1) was 88% and 74%. For the same compound, the “Population Normal (%)” value (HEK-293T [1]; 24 h, replicate 1) was 93% and 88%, the “Population Pyknosed Nuclei (%)” value (HEK-293T [1]; 24 h, replicate 1) was 10% and 12% and the “Total Cell Count” value (HEK-293T [1]; 24 h, replicate 1) was 505 and 711. The “Population Apoptotic (%)” value (HEK-293T [1]; 24 h, replicate 2) was 3% and 7%, the “Population Fragmented Nuclei (%)” value (HEK-293T [1]; 24 h, replicate 2) was 24% and 13% and the “Population Healthy Nuclei (%)” value (HEK-293T [1]; 24 h, replicate 2) was 73% and 83%. The “Population Hoechst High Intensity Objects (%)” value (HEK-293T [1]; 24 h, replicate 2) was 2% and 4%, the “Population Membrane Permeable-Phenotype (%)” value (HEK-293T [1]; 24 h, replicate 2) was 5% and the “Population Mitochondria Different-Phenotype (%)” value (HEK-293T [1]; 24 h, replicate 2) was 2% and 4%. The “Population Mitotic Cells (%)” value (HEK-293T [1]; 24 h, replicate 2) was 96% and 92%, the “Population Normal (%)” value (HEK-293T [1]; 24 h, replicate 2) was 97% and 95% and the “Population Pyknosed Nuclei (%)” value (HEK-293T [1]; 24 h, replicate 2) was 1% and 3%. For the same compound, the “Total Cell Count” value (HEK-293T [1]; 24 h, replicate 2) was 3187 and 2081, the “Population Apoptotic (%)” value (U2OS; 12 h, replicate 1) was 80% and 54% and the “Population Fragmented Nuclei (%)” value (U2OS; 12 h, replicate 1) was 2%. For the same compound, the “Population Healthy Nuclei (%)” value (U2OS; 12 h, replicate 1) was 93% and 87%, the “Population Hoechst High Intensity Objects (%)” value (U2OS; 12 h, replicate 1) was 4% and 5% and the “Population Membrane Permeable-Phenotype (%)” value (U2OS; 12 h, replicate 1) was 19% and 9%. The “Population Mitochondria Different-Phenotype (%)” value (U2OS; 12 h, replicate 1) was 14% and 30%, the “Population Mitotic Cells (%)” value (U2OS; 12 h, replicate 1) was 20% and 45% and the “Population Normal (%)” value (U2OS; 12 h, replicate 1) was 95% and 94%. For the same compound, the “Population Pyknosed Nuclei (%)” value (U2OS; 12 h, replicate 1) was 3% and 7%, the “Population Tubulin-Different-Phenotype (%)” value (U2OS; 12 h, replicate 1) was 16% and 29% and the “Total Cell Count” value (U2OS; 12 h, replicate 1) was 165 and 347. The “Population Apoptotic (%)” value (U2OS; 12 h, replicate 2) was 50% and 40%, the “Population Fragmented Nuclei (%)” value (U2OS; 12 h, replicate 2) was 5% and 7% and the “Population Healthy Nuclei (%)” value (U2OS; 12 h, replicate 2) was 91% and 88%. The “Population Hoechst High Intensity Objects (%)” value (U2OS; 12 h, replicate 2) was 9% and 15%, the “Population Membrane Permeable-Phenotype (%)” value (U2OS; 12 h, replicate 2) was 14% and 7% and the “Population Mitochondria Different-Phenotype (%)” value (U2OS; 12 h, replicate 2) was 21% and 26%. For the same compound, the “Population Mitotic Cells (%)” value (U2OS; 12 h, replicate 2) was 50% and 60%, the “Population Normal (%)” value (U2OS; 12 h, replicate 2) was 90% and 84% and the “Population Tubulin-Different-Phenotype (%)” value (U2OS; 12 h, replicate 2) was 14% and 41%. The “Total Cell Count” value (U2OS; 12 h, replicate 2) was 153 and 242, the “Population Apoptotic (%)” value (U2OS; 24 h, replicate 1) was 44% and 50% and the “Population Healthy Nuclei (%)” value (U2OS; 24 h, replicate 1) was 92%. For the same compound, the “Population Hoechst High Intensity Objects (%)” value (U2OS; 24 h, replicate 1) was 1%, the “Population Membrane Permeable-Phenotype (%)” value (U2OS; 24 h, replicate 1) was 10% and 3% and the “Population Mitochondria Different-Phenotype (%)” value (U2OS; 24 h, replicate 1) was 16% and 21%. The “Population Mitotic Cells (%)” value (U2OS; 24 h, replicate 1) was 55% and 50%, the “Population Normal (%)” value (U2OS; 24 h, replicate 1) was 98% and the “Population Tubulin-Different-Phenotype (%)” value (U2OS; 24 h, replicate 1) was 16% and 32%. The “Total Cell Count” value (U2OS; 24 h, replicate 1) was 226 and 387, the “Population Fragmented Nuclei (%)” value (U2OS; 24 h, replicate 2) was 4% and 3% and the “Population Healthy Nuclei (%)” value (U2OS; 24 h, replicate 2) was 90% and 93%. For the same compound, the “Population Hoechst High Intensity Objects (%)” value (U2OS; 24 h, replicate 2) was 11% and 4%, the “Population Membrane Permeable-Phenotype (%)” value (U2OS; 24 h, replicate 2) was 12% and 8% and the “Population Mitochondria Different-Phenotype (%)” value (U2OS; 24 h, replicate 2) was 27% and 18%. The “Population Normal (%)” value (U2OS; 24 h, replicate 2) was 88% and 95%, the “Population Pyknosed Nuclei (%)” value (U2OS; 24 h, replicate 2) was 4% and 3% and the “Population Tubulin-Different-Phenotype (%)” value (U2OS; 24 h, replicate 2) was 18% and 37%. The “Total Cell Count” value (U2OS; 24 h, replicate 2) was 183 and 245, the “Growth Rate” value (HEK-293T [2]; 0 h, replicate number 1, timepoint 0 hours) was 0 and the “Growth Rate” value (HEK-293T [2]; 6 h, replicate number 1, timepoint 6 hours) was 1. The “Growth Rate” value (HEK-293T [2]; 6 h, replicate number 2, timepoint 6 hours) was 0, the “Growth Rate” value (HEK-293T [2]; 12 h, replicate number 1, timepoint 12 hours) was 0 and the “Growth Rate” value (HEK-293T [2]; 18 h, replicate number 1, timepoint 18 hours) was 0. The “Growth Rate” value (HEK-293T [2]; 24 h, replicate number 1, timepoint 24 hours) was 0.
